5 molecules from ChEMBL document CHEMBL1133118 (J Med Chem, 2000) can be followed below.

Each structure is given as a SMILES string.

The target of experiment [1] is T1, Adenosine receptor A2a (Homo sapiens, UniProt P29274). Briefly: Displacement of [3H]-SCH- 58261 from human adenosine A2A receptor expressed in CHO cells; range 85-140. Format: cell-based. On the technique in general: Displacement assays read how much labelled ligand stays bound in the presence of the test substance.
The target of experiment [2] is T2, Adenosine receptor A2b (Homo sapiens, UniProt P29275).
T2 sequence (P29275 whole entry): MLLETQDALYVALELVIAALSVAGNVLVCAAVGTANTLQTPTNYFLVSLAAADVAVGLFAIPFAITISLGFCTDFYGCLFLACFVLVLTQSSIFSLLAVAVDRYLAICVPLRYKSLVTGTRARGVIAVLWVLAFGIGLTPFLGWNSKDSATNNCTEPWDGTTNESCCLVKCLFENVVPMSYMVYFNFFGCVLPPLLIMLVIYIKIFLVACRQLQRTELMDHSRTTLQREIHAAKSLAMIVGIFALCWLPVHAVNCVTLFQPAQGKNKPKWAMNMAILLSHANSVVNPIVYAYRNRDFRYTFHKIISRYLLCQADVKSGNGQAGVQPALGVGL
Briefly: Displacement of [3H]DPCPX from Adenosine A2b receptor expressed in […]; range 70-94. It is filed as cell-based.

Experiment [3] addresses T3, Adenosine receptor A3 (Homo sapiens, UniProt P0DMS8).
T3 sequence (P0DMS8 whole entry): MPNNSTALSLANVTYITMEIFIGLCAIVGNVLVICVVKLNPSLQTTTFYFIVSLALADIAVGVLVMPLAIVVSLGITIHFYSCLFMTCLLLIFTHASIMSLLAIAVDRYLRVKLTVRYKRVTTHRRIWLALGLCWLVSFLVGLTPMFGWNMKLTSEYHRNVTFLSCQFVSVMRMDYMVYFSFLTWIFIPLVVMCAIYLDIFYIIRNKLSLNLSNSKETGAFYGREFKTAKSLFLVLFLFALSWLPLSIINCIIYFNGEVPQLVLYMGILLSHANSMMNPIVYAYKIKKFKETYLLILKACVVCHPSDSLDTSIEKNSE
Briefly: Displacement of [3H]MRE3008-F20 from human adenosine A3 receptor expressed in CHO cells; range 50-61. Format: cell-based.

Experiment [4] has as its target T4, Adenosine receptor A1 (Homo sapiens, UniProt P30542).
T4 sequence (P30542 whole entry): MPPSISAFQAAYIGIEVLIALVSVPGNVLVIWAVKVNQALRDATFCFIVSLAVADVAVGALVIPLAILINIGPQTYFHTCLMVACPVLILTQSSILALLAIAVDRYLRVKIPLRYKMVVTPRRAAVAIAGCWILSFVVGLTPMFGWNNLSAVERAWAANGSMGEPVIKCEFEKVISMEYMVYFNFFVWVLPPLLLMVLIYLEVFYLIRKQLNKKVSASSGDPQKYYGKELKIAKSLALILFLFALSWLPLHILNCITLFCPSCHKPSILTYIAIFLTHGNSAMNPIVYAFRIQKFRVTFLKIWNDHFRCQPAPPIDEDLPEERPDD
As to the kind of experiment: Displacement of [3H]DPCPX from human adenosine A1 receptor expressed in CHO cells; range 329-375. Format: cell-based.

For experiment [5], the target named is Adenosine receptors; A2b & A3 (Homo sapiens) (UniProt P29275+P0DMS8). As to the kind of experiment: Ratio of binding affinity of human A2B receptor to that of human A3 receptor. It is filed as protein assay. An outline of the steps:
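Ki ratio, n=3-6, 6–8 concentrations. A2B in HEK-293 membranes (20 μg): 40 nM [3H]DPCPX, 50 mM Tris HCl, 10 mM MgCl2, 1 mM EDTA, 0.1 mM benzamidine pH 7.4, 2 IU/mL adenosine deaminase, 60 min at 25 °C, nonspecific with 100 μM NECA. A3 in CHO membranes (50 μg): 1 nM [3H]MRE3008-F20, 120 min at 4 °C.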

Experiment [6] has as its target T5, Adenosine receptor A3 (Homo sapiens) (UniProt P0DMS8).
T5 sequence (whole entry): T3 sequence (P0DMS8 whole entry)
Briefly: Percent reversal of 100 nM IB-MECA-inhibited cAMP accumulation in CHO cells expressing human adenosine A3 receptor at 1 uM; range 26-54. It is filed as functional, cell-based. In a few lines:
(§1)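 CHO cells stably expressing human A3 receptor; membranes in 50 mM Tris HCl, 10 mM MgCl2, 1 mM EDTA pH 7.4 with 5 μM GTP, 0.5 mM […] and 2.0 IU/mL adenosine deaminase. Preincubated 10 min at 37 °C, then IB-MECA (100 nM) and/or antagonist with 1 mM ATP and 10 μM forskolin for 10 min. Boiled 2 min. cAMP read by [3H]cAMP competition with adrenal binding protein.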

Experiment [7] has as its target Adenosine receptors; A1 & A3 (Homo sapiens) (UniProt P30542+P0DMS8). As to the kind of experiment: Ratio of binding affinity of human A1 receptor to that of human A3 receptor. Format: protein assay. In a few lines: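 Ki ratio from displacement in CHO membranes, 6–8 concentrations, n=3-6, filtration counting. A1: 1 nM [3H]DPCPX, 50 μg protein, 120 min at 25 °C, nonspecific with 10 μM CHA. A3: 1 nM [3H]MRE3008-F20, 50 μg protein, Tris/10 mM MgCl2 pH 7.4, 120 min at 4 °C, nonspecific with 1 μM MRE3008-F20.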

Experiment [8] concerns the target T4, Adenosine receptor A1. As to the kind of experiment: Displacement of [3H]DPCPX from human adenosine A1 receptor expressed in CHO cells; range 632-1003. It is filed as cell-based.
For experiment [9], the target named is T1, Adenosine receptor A2a. As to the kind of experiment: Displacement of [3H]-SCH- 58261 from human adenosine A2A receptor expressed in CHO cells; range 461-645. It is filed as cell-based.
Experiment [10] deals with T5, Adenosine receptor A3 (Homo sapiens). As to the kind of experiment: Percent reversal of 100 nM IB-MECA-inhibited cAMP accumulation in CHO cells expressing human adenosine A3 receptor at 1 uM; range 63-110. It is filed as functional, cell-based. An outline of the steps:
as §1
A general note: Cyclic AMP is a second messenger, typically raised through Gs and lowered through Gi signalling.

The target in experiment [11] is T3, Adenosine receptor A3. As to the kind of experiment: Displacement of [3H]MRE3008-F20 from human adenosine A3 receptor expressed in CHO cells; range 0.63-1.00. Format: cell-based.
Experiment [12] addresses T3, Adenosine receptor A3. As to the kind of experiment: Inhibition of cAMP accumulation in CHO cells expressing human adenosine A3 receptor; range 5.1-8.9. It is filed as functional, cell-based. In a few lines: as §1
Experiment [13] has as its target T2, Adenosine receptor A2b. Briefly: Displacement of [3H]DPCPX from Adenosine A2b receptor expressed in […]; range 1531-1920. It is filed as cell-based.
Experiment [14] concerns the target T3, Adenosine receptor A3. Briefly: Displacement of [3H]MRE3008-F20 from human adenosine A3 receptor expressed in CHO cells; range 247-317. Format: cell-based.
Experiment [15] concerns the target T1, Adenosine receptor A2a. As to the kind of experiment: biochemical.
For experiment [16], the target named is T5, Adenosine receptor A3 (Homo sapiens). Briefly: Percentage of blockade by 1 uM of the inhibition by 100 nM IB-MECA-inhibited cAMP accumulation in CHO cells expressing human adenosine A3 receptor. It is filed as functional, cell-based. In a few lines: as §1
Experiment [17] has as its target T2, Adenosine receptor A2b. As to the kind of experiment: Displacement of [3H]DPCPX from Adenosine A2b receptor expressed in […]; range 3.9-6.7. Format: cell-based.
In experiment [18] the target is T5, Adenosine receptor A3 (Homo sapiens). The note with it: CHO, 1 uM.
For experiment [19], the target named is T1, Adenosine receptor A2a. Briefly: Displacement of [3H]-SCH- 58261 from human adenosine A2A receptor expressed in CHO cells; range 218-283. Format: cell-based.
Experiment [20] has as its target T4, Adenosine receptor A1. Briefly: Displacement of [3H]DPCPX from human adenosine A1 receptor expressed in CHO cells; range 179-317. Format: cell-based.
In experiment [21] the target is T2, Adenosine receptor A2b. As to the kind of experiment: Tested for inhibitory activity against Adenosine A2b receptor by displacement of [3H]DPCPX expressed in […]; value ranges from 61-80. Format: cell-based.
For experiment [22], the target named is T3, Adenosine receptor A3. As to the kind of experiment: biochemical.
Experiment [23] addresses T3, Adenosine receptor A3. As to the kind of experiment: Inhibition of cAMP accumulation in CHO cells expressing human A3 adenosine receptor. It is filed as functional, cell-based.
Experiment [24] addresses T2, Adenosine receptor A2b. Briefly: Displacement of [3H]DPCPX from Adenosine A2b receptor expressed in CHO cells; range 35-45. It is filed as cell-based. Conditions: in the assay text read “HEK-293 cells” for “CHO cells”. In a few lines: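 Human recombinant A2B receptor was expressed in HEK-293 cell membranes (20 μg protein). Incubated with 40 nM [3H]DPCPX in 50 mM Tris HCl, 10 mM MgCl2, 1 mM EDTA, 0.1 mM benzamidine, pH 7.4, with 2 IU/mL adenosine deaminase, at least 6–8 test concentrations, 60 min, 25 °C. Nonspecific binding was taken with 100 μM NECA; n=3-6.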

The target of experiment [25] is T3, Adenosine receptor A3. As to the kind of experiment: biochemical. This is another data set of the same source.
For experiment [26], the target named is T1, Adenosine receptor A2a. As to the kind of experiment: Displacement of [3H]-SCH- 58261 from human adenosine A2A receptor expressed in CHO cells; range 1.90-3.37. Format: cell-based.

T1 sequence (P29274 whole entry): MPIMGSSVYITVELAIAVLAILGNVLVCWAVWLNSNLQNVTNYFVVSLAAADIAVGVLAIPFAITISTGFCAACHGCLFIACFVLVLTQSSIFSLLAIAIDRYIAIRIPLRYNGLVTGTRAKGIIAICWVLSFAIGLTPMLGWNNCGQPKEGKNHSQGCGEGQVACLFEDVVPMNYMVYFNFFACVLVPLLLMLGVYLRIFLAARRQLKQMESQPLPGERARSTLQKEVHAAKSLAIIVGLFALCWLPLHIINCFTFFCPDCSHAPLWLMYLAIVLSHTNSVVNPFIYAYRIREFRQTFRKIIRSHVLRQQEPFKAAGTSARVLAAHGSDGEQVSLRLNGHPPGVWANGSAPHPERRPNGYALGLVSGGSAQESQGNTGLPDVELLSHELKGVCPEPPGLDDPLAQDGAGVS

In the case of `CC(C)=CCn1cc2c(nc(NC(=O)Nc3cccc(Cl)c3)n3nc(-c4ccco4)nc23)n1`, the Ki in [1] was 110 nM; in experiment [2], 81 nM; in experiment [3] it was 55 nM; in [4], 352 nM. Also, the Ratio in experiment [5] came to 1.47; in [7] it was 6.4. Further, the inhibition in [6] worked out at 38%.
For the molecule `COc1ccc(NC(=O)Nc2nc3nn(C(C)(C)C)cc3c3nc(-c4ccco4)nn23)cc1`, the Ki in experiment [8] was found to be 796 nM; in [9] it was 545 nM; in [11], 0.8 nM; in [13], 1720 nM. In addition, the inhibition in experiment [10] worked out at 84%. This molecule also returned an IC50 in experiment [12] of 6.8 nM. For the same molecule, the Ratio is 2140 in experiment [5] and 995 in [7].
In the case of `Nc1nc2nn(CCc3ccccc3)cc2c2nc(-c3ccco3)nn12`, the results for the Ki in experiment [14], in experiment [15] and in experiment [17] were 280 nM, 0.34 nM and 5.1 nM, respectively. For the same molecule, the inhibition in [16] is 28%. The Ratio stood at 0.0017 in [5] and 0.003 in experiment [7].
With `O=C(Nc1cccc(Cl)c1)Nc1nc2n[nH]cc2c2nc(-c3ccco3)nn12`, the inhibition in [18] worked out at 88%. Besides, the Ki worked out at 248 nM in experiment [19], 238 nM in experiment [20], 70 nM in experiment [21] and 0.5 nM in experiment [22]. Besides, the IC50 in [23] was determined as 5.3 nM. The Ratio in experiment [5] worked out at 140; in [7] it was 476.
Take `CCCn1cc2c(nc(N)n3nc(-c4ccco4)nc23)n1`: the values for the Ki in experiment [24], in [25] and in [26] were 39 nM, 408 nM and 2.51 nM, respectively. The molecule further showed an inhibition in experiment [16] of 23%. Moreover, the Ratio in experiment [5] amounted to 0.095; in experiment [7], 0.024.

For orientation: Ki means the dissociation constant of the complex between target and ligand, obtained from inhibition or displacement. Broadly, the inhibition is the change of the read-out against control, counted positive when it falls. As usually defined, the IC50 is the concentration that inhibits the measured activity by half.
